Data published in ChEMBL document CHEMBL1154833, “Curcuminoid analogs with potent activity against Trypanosoma and Leishmania species” (Eur J Med Chem, 2010).

Tests used:
[1] = system: Trypanosoma brucei brucei; test: Antitrypanosomal activity against Trypanosoma brucei brucei 427 after 48 hrs by alamar blue assay; assay type: functional, organism-based; details: Trypanosoma brucei, 427, 48 h; read-out: EC50
[2] = system: Trypanosoma brucei brucei; test: Antitrypanosomal activity against diminazene-resistant Trypanosoma brucei brucei deltaTbat1-KO after 48 hrs by alamar blue assay; assay type: functional, organism-based
[3] = system: Trypanosoma brucei brucei; test: Antitrypanosomal activity against multidrug-resistant Trypanosoma brucei brucei B48 after 48 hrs by alamar blue assay; assay type: functional, organism-based; details: B48, 48 h
[4] = system: Leishmania major; test: Antileishmanial activity against Leishmania major Friedlin promastigotes after 48 hrs by alamar blue assay; assay type: functional, organism-based; details: Leishmania major, Friedlin, 48 h; read-out: EC50
How it was run: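 L. major Friedlin promastigotes grown in HOMEM with 10% FBS at 25 °C. Alamar Blue fluorescence assay in 96-well plates. 3–6 independent experiments unless noted.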

[5] = system: Leishmania mexicana; test: Antileishmanial activity against Leishmania mexicana MNYC/BZ/62/M379 amastigotes after 48 hrs by alamar blue assay; assay type: functional, organism-based; details: Leishmania mexicana, MNYC/BZ/62/M379, 48 h; read-out: EC50
How it was run: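 Axenic L. mexicana MNYC/BZ/62/M379 amastigotes kept at 33 °C under CO2 in Schneider's Drosophila medium with 20% FBS and 0.3% gentamycin. Alamar Blue fluorescence read-out.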

[6] = system: HEK293; test: Cytotoxicity against HEK293 cells after 16 hrs by alamar blue assay; assay type: cell-based, Homo sapiens; details: Homo sapiens, HEK293, 16 h; read-out: EC50
How it was run: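 HEK293T cells grown in DMEM-based medium with 10% newborn bovine serum at 37 °C, 5% CO2. Doubling dilutions of compound added for 16 h, then resazurin added. Fluorescence read at emission 590 nm after a further 24 h.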

[7] = Selectivity index, ratio of EC50 for HEK cells to EC50 for Leishmania major Friedlin promastigotes; assay type: toxicity, cell-based, HEK293; details: human, HEK cells versus Leishmania major Friedlin promastigotes; read-out: Ratio EC50
How it was run: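 Ratio of HEK EC50 to parasite EC50. For HEK293T cells in DMEM with 10% newborn bovine serum at 37 °C and 5% CO2, doubling dilutions of compound were added for 16 h, then Alamar Blue, and fluorescence (em 590 nm) was read after another 24 h. L. major Friedlin promastigotes were grown in HOMEM with 10% FBS at 25 °C and tested by Alamar Blue. EC50 values came from sigmoid non-linear regression.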

[8] = Selectivity index, ratio of EC50 for HEK cells to EC50 for Trypanosoma brucei brucei 427; assay type: toxicity, cell-based, HEK293; details: human, HEK cells versus Trypanosoma brucei brucei 427; read-out: Ratio EC50
[9] = system: Trypanosoma evansi; test: Antitrypanosomal activity against Trypanosoma evansi ITMAV170475 after 48 hrs by alamar blue assay; assay type: functional, organism-based; details: ITMAV170475, 48 h
How it was run: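 Culture-adapted T. evansi ITMAV170475 seeded at 1.5 ×10⁵ trypanosomes/ml in HMI9/20% FBS. Exposed to compound for 48 h, then incubated with Alamar Blue for 24 h, all at 37 °C under CO2. Assay validated against hemocytometer cell counts. EC50 from a variable-slope sigmoid fit.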

[10] = system: Trypanosoma brucei brucei; test: Selectivity ratio of EC50 for Trypanosoma brucei brucei B48 to EC50 for Trypanosoma brucei brucei 427; assay type: functional
How it was run: (§1)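 T. b. brucei bloodstream forms (strain 427, its ΔTbAT1 clone, and the pentamidine-adapted B48 line derived from it) cultured in HMI9 with 10% FBS at 37 °C under CO2. EC50 for each line from the Alamar Blue fluorescence assay with sigmoid fitting, and the ratio taken between lines.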

[11] = system: Trypanosoma brucei brucei; test: Selectivity ratio of EC50 for Trypanosoma brucei brucei 427 to EC50 for Trypanosoma brucei brucei deltaTbat1-KO; assay type: functional; how it was run: as §1
[12] = system: Trypanosoma brucei brucei; test: Selectivity ratio of EC50 for Trypanosoma brucei brucei 427 to EC50 for Trypanosoma brucei brucei B48; assay type: functional; how it was run: as §1
[13] = Selectivity index, ratio of EC50 for HEK cells to EC50 for Trypanosoma brucei brucei B48; assay type: toxicity, cell-based, HEK293; details: human, HEK cells versus Trypanosoma brucei brucei B48; read-out: Ratio EC50
[14] = system: Trypanosoma brucei brucei; test: Antitrypanosomal activity against Trypanosoma brucei brucei GUTat 3.1; assay type: functional, organism-based

Row | Compound | EC50 [1] [µM] | EC50 [2] [µM] | EC50 [3] [µM] | EC50 [4] [µM] | EC50 [5] [µM] | EC50 [6] [µM] | selectivity ratio [7] | selectivity ratio [8] | EC50 [9] [µM] | Ratio EC50 [10] | Ratio EC50 [11] | Ratio EC50 [12] | selectivity ratio [13] | EC50 [14] [µM]
1 | COc1ccc(/C=C/C(=O)CC(=O)/C=C/c2ccc(OC)c(OC)c2)cc1OC [TETRAMETHOXYCURCUMIN] | 0.45 | 0.62 | 0.77 | 2.8 | 10 | 200 | 70 |  |  |  |  |  |  | 
2 | COc1cc(CC/C=C/C(O)CCc2ccc(O)c(OC)c2)ccc1O (configuration not stated) | 40 | 42 | 6.3 | 50 | 64 | 130 |  | 3 |  |  |  |  |  | 
3 | C=CCOc1ccc(/C=C/C(=O)CC(=O)/C=C/c2ccc(O)c(OC)c2)cc1OC | 2.4 | 2.2 | 12 | 5.7 | 12 | 270 |  |  | 1.6 | 5 |  |  |  | 
4 | O=C(/C=C/c1ccc(O)cc1)CC(=O)/C=C/c1ccc(O)c(O)c1 | 0.65 | 1.8 | 1 | 22 | 21 | 30 |  |  |  |  | 2.7 |  |  | 
5 | COc1cc(/C=C/C(=O)CC(=O)/C=C/c2ccc(O)c(O)c2)ccc1O | 0.87 | 1.1 | 2.7 | 4.3 | 3.2 | 36 |  |  | 1.1 | 3.1 |  |  |  | 
6 | COc1ccc(CC/C=C/C(=O)CCc2ccc(OC)c(OC)c2)cc1OC | 1.9 | 1.6 | 0.023 | 12 | 28 | 26 |  |  |  |  |  | 83 |  | 
7 | COc1cc(CC/C=C/C(=O)CCc2ccc(O)c(OC)c2)ccc1O | 0.053 | 0.082 | 0.023 | 8.9 | 17 | 24 |  | 453 | 0.17 |  |  |  | > 1000 | 
8 | CC(=O)NCC(=O)O.N=C(N)c1ccc(/N=N/Nc2ccc(C(=N)N)cc2)cc1 [DIMINAZEN ACETURATE] |  |  |  |  |  |  |  |  |  |  | 20 |  |  | 
9 | C=CCOc1ccc(/C=C/C(=O)CC(=O)/C=C/c2ccc(OCC=C)c(OC)c2)cc1OC | 1.6 | 1.9 | 5.8 | 25 | > 100 | > 500 |  |  | 5.6 | 3.6 |  |  |  | 
10 | COc1cc(/C=C/C(=O)CC(=O)/C=C/c2ccc(O)c(OC)c2)ccc1O [CURCUMIN] | 2.5 | 4.7 | 2.9 | 33 | 16 | 37 |  |  | 2 |  |  |  |  | 4.8
11 | COc1cc(/C=C/C(=O)CC(=O)/C=C/c2ccc(OCC=C(C)C)c(OC)c2)ccc1OCC=C(C)C | 1.2 | 1.6 | 1.3 | > 100 | 27 | > 1000 |  | > 1000 |  |  |  |  |  | 
